Assay outcomes from PubChem.
FXIa inh: human FXIa protease inhibitors, primary screen, biochemical, 1536-well; purified FXIa, Boc-Glu-Ala-Arg-AMC fluorogenic substrate; inhibition, % at 5 µM; 0.14% of 220,000 active; AID 798, 2007;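 active = inhibition of at least 40%; inactive = inhibition below 40%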;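 note: fluorescence of freed AMC excited at 355 nm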
Target sequence (P03951 19-387 limits assumed): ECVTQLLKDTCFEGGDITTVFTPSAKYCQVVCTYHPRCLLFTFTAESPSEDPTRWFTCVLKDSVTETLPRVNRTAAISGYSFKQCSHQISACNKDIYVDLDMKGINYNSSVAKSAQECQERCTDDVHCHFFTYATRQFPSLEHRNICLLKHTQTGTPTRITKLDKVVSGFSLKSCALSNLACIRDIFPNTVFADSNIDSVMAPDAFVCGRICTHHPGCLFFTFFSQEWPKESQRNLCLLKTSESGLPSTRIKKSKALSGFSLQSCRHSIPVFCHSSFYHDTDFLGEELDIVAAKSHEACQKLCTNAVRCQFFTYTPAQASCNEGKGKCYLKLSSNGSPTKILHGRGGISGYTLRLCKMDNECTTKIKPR
Target sequence (P03951 388-625 limits assumed): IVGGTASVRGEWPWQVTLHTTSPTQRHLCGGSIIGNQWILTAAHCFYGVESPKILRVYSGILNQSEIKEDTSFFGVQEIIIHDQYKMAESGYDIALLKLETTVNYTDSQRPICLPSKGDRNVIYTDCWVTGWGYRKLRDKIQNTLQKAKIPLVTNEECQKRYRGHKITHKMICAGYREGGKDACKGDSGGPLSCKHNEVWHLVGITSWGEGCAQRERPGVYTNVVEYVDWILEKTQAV
Wee1 stabilizer: Wee1 degradation inhibitors, primary screen, cell-based, HeLa, Wee1K328M-luciferase, luminescence. Wee1-like protein kinase (Homo sapiens), P30291. HeLa Luc-Wee1K328M stability; 100% = proteasome inhibitor MG132 effect. reporter increase, % at 5 µM. 1.2% of 220,000 active;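 active = activation above the mean of all tested compounds plus 3 SD, set per screening run, cut at about 8.8% in these data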;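 note: cells exposed to compound for 20 h before luminescence read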
Platelet DG rel: inhibitors of platelet dense granule secretion, primary screen, cell-based, MLPCN, human platelets; human platelet-rich plasma, SFLLRN dense granule ATP release, luminescence; inhibition, %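 (compounds screened at 7.5 µM in platelet-rich plasma)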; 0.22% of 300,000 active; AID 1663, 2009;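 active = mean replicate score, as percent of positive control, at or above 50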
KLK5 inh: human KLK5 protease inhibitors, primary screen, biochemical, 1536-well. inhibition, % at 5 µM. Kallikrein-5 (Homo sapiens), Q9Y337. recombinant hK5, fluorogenic AMC substrate cleavage. AID 873, 2007. 0.59% of 210,000 active;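 active = inhibition of 40% or more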
Thrombin inh: human alpha-thrombin inhibitors, primary screen, counter-screen for coagulation protease inhibitor project, biochemical, 1536-well, fluorogenic AMC substrate | Prothrombin (Homo sapiens), P00734 | Boc-VPR-AMC fluorogenic substrate cleavage | inhibition, % at 5 µM | 0.26% of 220,000 active;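 active = inhibition at or above 40%; inactive = inhibition below 40%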
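Material: human alpha-thrombin enzyme / Medium: pH 7.5 Tris (50 mM) with NaCl 150 mM, Tween 20 0.05% / Compound: single-point dosing at 5 µM, 0.2% DMSO / Incubation: enzyme reaction carried out at room temperature / Detection: AMC fluorescence, 355/460 nm / Read-out basis: percent inhibition scaled between no-compound controls and no-enzyme blanks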
FXIIa inh: human FXIIa protease inhibitors, primary screen, biochemical, 1536-well. inhibition, % at 5 µM. 0.3% of 220,000 active. Coagulation factor XII (Homo sapiens), P00748. purified FXIIa, Boc-QGR-AMC fluorogenic substrate, 2 h; in the data active = inhibition above about 40%
A number is an active result; – = inactive; · = no result shown. Only some compounds are listed: those with a hit (about 1.8% of all), similar ones and a draw of the others.

SMILES	FXIa inh	Wee1 stabilizer	Platelet DG rel	KLK5 inh	Thrombin inh	FXIIa inh
OCC(CO)(CO)N=Cc1c(O)ccc2ccccc12	–	–	–	–	–	–
COc1ccc(-c2nn(-c3ccccc3)cc2/C=N/n2cnnc2)cc1OC	–	9.3	–	–	–	–
O=C(/C=C/c1ccccc1Cl)Nc1cccc(O)c1	–	–	–	–	–	–
CCOC(=O)C1CCN(C(=O)C2COc3ccccc3O2)CC1 (stereo not drawn)	·	·	–	·	·	·
Cc1ccc2c(CN3CCN(Cc4ccc5c(c4)OCO5)CC3)cc(=O)oc2c1C	46	–	–	–	–	–
CCOC(=O)C1(Cc2ccccc2)CCN(CC2CC=CCC2)CC1 (stereo not drawn)	–	–	–	–	–	–
COc1ccc(/C(=C/Nc2cccc(Br)c2)C(C)=O)cc1OC	–	–	–	–	–	–
N=C1C=CC=C2C1=NC1(CCCCC1)N2O	–	–	–	98	104	–
O=C(Nc1ccccc1C(=O)O)/C(=C/c1ccc([N+](=O)[O-])cc1)NC(=O)c1ccc(Br)o1	–	–	–	–	–	–
O=C(CNC(=O)c1ccco1)OCc1cccc(Cl)c1	–	9.4	–	–	–	–
CCCOc1ccc(C(C)=O)cc1CSc1nc(O)cc(=O)[nH]1	–	–	–	–	–	–
C=CCn1c(Cc2cccs2)nnc1SCC(=O)NCc1ccco1	48	–	–	–	–	–
CCOC(=O)c1cc(CC)sc1/N=C/c1c(O)ccc2ccccc12	–	9.2	–	–	–	–
C=CCN(C(=O)CC(NC(C)=O)c1ccccc1)c1nc(-c2ccc(S(C)(=O)=O)cc2)cs1 (stereo not drawn)	·	·	–	·	·	·
O=c1[nH]c(N/N=C/c2ccccc2)nc2ccccc12	–	10.5	–	–	–	–
O=C(CSc1nnc(COc2ccccc2)n1Cc1ccco1)c1ccc(F)cc1	–	–	–	–	–	62
COc1cc(/C=N/n2c(-c3cc(C)[nH]n3)n[nH]c2=S)cc(OC)c1OC	–	–	–	58	–	–
Cc1cccc(C)c1NC(=S)N(CCCN1CCOCC1)Cc1cccnc1	–	–	–	–	–	–
O=C1c2ccccc2C(Nc2ccc3c(c2)OCCO3)N1c1ccc(Cl)cn1 (stereo not drawn)	–	–	–	–	–	–
COc1cccc(/C=C/C(=O)NCc2ccc(S(N)(=O)=O)cc2)c1	–	–	–	–	–	–
Cc1ccc(S(=O)(=O)NCCC(=O)OCC(=O)NC(=O)c2cccn2C)cc1	–	–	61	–	–	–
CCCCNC(=O)c1cc2c(-c3ccc(Cl)cc3)nn(C)c2s1	–	–	–	–	–	–
O=C(/C=C/Nc1ccc(Br)cc1F)c1ccccc1	–	–	50	–	–	–
Cc1ccc(OCC(=O)NCCCNC(=O)c2ccccn2)cc1C	·	·	–	·	·	·
CCC(=O)N1CCc2cc(S(=O)(=O)NC(Cc3ccccc3)C(=O)O)ccc21 (stereo not drawn)	·	·	–	·	·	·
SMILES	FXIa inh	Wee1 stabilizer	Platelet DG rel	KLK5 inh	Thrombin inh	FXIIa inh
CCOC(=O)C1=C(C)C2C3C(=O)N(c4cc(C)ccc4C)C(=O)C3C1(C)C1C(=O)N(c3cc(C)ccc3C)C(=O)C21 (stereo not drawn)	–	9.1	–	–	–	–
O=C(NC(=S)Nc1ccccc1F)c1ccc(Br)o1	–	11	–	–	–	–
Cc1ccc(C2CC(c3ccccc3OC(F)F)Nc3ncnn32)cc1 (stereo not drawn)	–	–	51	–	–	–
COc1ccc(CN2CCN(C(=O)C3CCC(CNS(=O)(=O)c4ccccc4)CC3)CC2)c(OC)c1OC (stereo not drawn)	–	–	–	–	–	101
Cc1cccc(Nc2nc(N)nc(CCl)n2)c1	–	–	–	–	49	–
CCn1c(CSCc2ccccc2)n[nH]c1=S	–	9.1	–	–	–	–
COC(=O)c1ccc(Cn2nnc3c(=O)[nH]c(C4CCN(S(=O)(=O)c5ccc(F)cc5)CC4)nc32)cc1	·	·	–	·	·	·
CCCCn1c(N)c(N(Cc2ccccc2OC)C(=O)C(C)Oc2ccc(Cl)cc2)c(=O)[nH]c1=O (stereo not drawn)	·	·	53	·	·	·
O=[N+]([O-])c1ccc(N=Nc2c(Cl)cc(O)cc2Cl)cc1	–	–	73.2	–	–	–
Cc1cc2c(NC(=O)Nc3ccc(C(C)(C)C)cc3)cccc2nn1	–	–	–	–	–	–
O=C(CCNc1n[nH]c(=O)[nH]c1=O)N/N=C/c1ccc(C(F)(F)F)cc1	–	–	–	–	–	–
CN1CCN(c2ccc(-c3ccc4ccccc4n3)cc2)CC1	–	–	79	–	–	–
CCN(CC)C(=O)CC(c1ccc(N(C)C)cc1)c1c(O)cc(OC)cc1OC (stereo not drawn)	–	·	–	–	–	–
COC(=O)c1ccc(C2NC(=O)c3c(sc(C)c3C)N2)cc1 (stereo not drawn)	–	–	–	–	–	–
O=C(O)c1ccccc1NN=C1CCCCC1	–	9.8	–	–	–	–
O=C(NCCc1ccccc1)C(=S)N1CCCCC1	–	–	–	–	–	–
Cn1ncc(Br)c1NC(=O)Nc1ccccc1	·	·	–	·	·	·
Cc1c(N(C)C(=O)C2CCCN2S(=O)(=O)c2ccccc2)c(=O)n(-c2ccccc2)n1C (stereo not drawn)	–	–	–	71	104	–
Cc1ccc2nc(-c3ccc(NC(=O)COC(=O)c4ccc(Br)o4)cc3)sc2c1	–	–	·	–	–	–
Cc1ccc(-c2nnn(CC(=O)N(C)C3CCCCC3)n2)o1	–	–	–	–	–	–
O=C1CC(c2ccccc2)=NN1c1nc(-c2ccccc2)cs1	–	11	–	–	–	–
Oc1ccc(F)cc1-c1cc(-c2ccc3c(c2)OCCO3)n[nH]1	–	9.5	–	–	–	–
COc1ccc(CCNC(=O)C(C(=O)c2ccccc2)n2ccccc2=O)cc1OC (stereo not drawn)	–	10.7	–	–	–	–
COC(=O)Cc1c(C)nc2nc(-c3ccc(C)cc3)[nH]n2c1=O	–	–	–	–	–	40.2
Cc1onc(-c2ccc(Cl)cc2Cl)c1-c1csc(N/N=C/c2ccccc2Cl)n1	–	9.7	–	–	–	–
SMILES	FXIa inh	Wee1 stabilizer	Platelet DG rel	KLK5 inh	Thrombin inh	FXIIa inh
C#CCOC(=O)Nc1cc(C)n(-c2ccccc2)n1	–	–	–	–	–	–
O=C(Nc1c(F)cccc1F)c1ccc2c(c1)CCN2S(=O)(=O)c1ccccc1	·	·	–	·	·	·
Nc1ccc2nc(-c3ccccc3)sc2c1	–	–	64	–	–	–
CCOC(=O)c1cnc(SC)nc1N	–	–	–	–	–	–
O=C(N/N=C1\CC(c2ccccc2)Oc2ccccc21)c1ccc(O)cc1 (stereo not drawn)	·	·	–	·	·	·
CCOC(=O)CSc1n[nH]c(NC(=O)CC)n1	–	10	–	·	–	–
C=CCc1ccc2oc(C(=O)OCC)cc(=O)c2c1O	–	10	–	–	–	–
COC(=O)c1cc(C(=O)Nc2ccc(Cl)cn2)cc([N+](=O)[O-])c1	–	9.0	–	–	–	–
